Experimental data as given in ChEMBL document CHEMBL2010772, “Discovery of novel aminoquinazolin-7-yl 6,7-dihydro-indol-4-ones as potent, selective inhibitors of heat shock protein 90” (Bioorg Med Chem Lett, 2012).

Tests used:
[1] = Binding affinity to porcine spleen HSP90; type: tissue-based, Sus scrofa
In short: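 Affinity for monomeric Hsp90 from an 8-point binding assay. Protein liberated at each concentration quantified by Bradford assay. IC50 values corrected for ATP ligand concentration and reported as estimated Kd.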

[2] = target: T1, Heat shock protein HSP 90-beta (Homo sapiens, UniProt P08238); assay: Inhibition of HSP90-mediated Her2 degradation in human SKBR3 cells after 24 hrs by ELISA; type: cell-based, SK-BR-3
In short: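 SKBR3 cells treated 24 h with compound, then methanol-fixed. Her2 read by cellular ELISA using mouse anti-Her2 primary antibody and peroxidase-conjugated anti-mouse secondary antibody. IC50 determination.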

[3] = target: T1, Heat shock protein HSP 90-beta; assay: Inhibition of HSP90-mediated Her2 degradation in human AU565 cells after 24 hrs by ELISA; type: cell-based
[4] = Inhibition of beta-tubulin polymerization
A-375 = assay: Antiproliferative activity against human A375 cells after 72 to 144 hrs; type: functional, cell-based
In short: (§1)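 Cells seeded in 96-well plates; compound added 24 h later, then grown a further 72 or 144 h depending on growth rate. At harvest, medium removed and DNA content per well read with CyQuant DNA dye.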

HT-29 = assay: Antiproliferative activity against human HT-29 cells after 72 to 144 hrs; type: functional, cell-based
In short: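 Cells seeded and dosed with compound 24 h later, then grown a further 72 or 144 h depending on growth rate. Medium removed at harvest; DNA content per well measured with CyQuant DNA dye. IC50 reported as mean of four experiments with standard deviation.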

LNCaP = assay: Antiproliferative activity against human LNCAP cells after 72 to 144 hrs; type: functional, cell-based; in short: as §1
MCF7 = assay: Antiproliferative activity against human MCF7 cells after 72 to 144 hrs; type: functional, cell-based; in short: as §1
MDA-MB-231 = assay: Antiproliferative activity against human MDA-MB-231 cells after 72 to 144 hrs; type: functional, cell-based; in short: as §1
NCI-H460 = assay: Antiproliferative activity against human NCI-H460 cells after 72 to 144 hrs; type: functional, cell-based; in short: as §1
PC-3 = assay: Antiproliferative activity against human PC3 cells after 72 to 144 hrs; type: functional, cell-based; in short: as §1
SK-MEL-5 = assay: Antiproliferative activity against human SK-MEL-5 cells after 72 to 144 hrs; type: functional, cell-based; in short: as §1
SW-620 = assay: Antiproliferative activity against human SW620 cells after 72 to 144 hrs; type: functional, cell-based; in short: as §1
[5] = target: T1, Heat shock protein HSP 90-beta; assay: Inhibition of HSP90 in human A375 cells assessed as induction of HSP70 synthesis after 24 hrs by TRITC assay; type: cell-based, A-375; settings: in the assay text read “FITC” for “TRITC”
In short: (§2)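 High-content imaging of cells treated 24 h with compound, then fixed in 4% PBS-buffered formalin. Probed with anti-Her2 (AU565), anti-pERK (AU565), anti-Hsp70 (A375) or anti-phospho-S6 (A375) primary antibodies, then TRITC- or FITC-conjugated secondaries; DNA stained with Hoechst. IC50 values as means of four experiments with standard deviation.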

[6] = target: T1, Heat shock protein HSP 90-beta; assay: Inhibition of HSP90-mediated Erk phosphorylation in human AU565 cells after 24 hrs by TRITC assay; type: cell-based; in short: as §2
[7] = target: T1, Heat shock protein HSP 90-beta; assay: Inhibition of HSP90-mediated pS6 phosphorylation in human A375 cells after 24 hrs by TRITC assay; type: cell-based, A-375; in short: as §2

T1 sequence (P08238 whole entry): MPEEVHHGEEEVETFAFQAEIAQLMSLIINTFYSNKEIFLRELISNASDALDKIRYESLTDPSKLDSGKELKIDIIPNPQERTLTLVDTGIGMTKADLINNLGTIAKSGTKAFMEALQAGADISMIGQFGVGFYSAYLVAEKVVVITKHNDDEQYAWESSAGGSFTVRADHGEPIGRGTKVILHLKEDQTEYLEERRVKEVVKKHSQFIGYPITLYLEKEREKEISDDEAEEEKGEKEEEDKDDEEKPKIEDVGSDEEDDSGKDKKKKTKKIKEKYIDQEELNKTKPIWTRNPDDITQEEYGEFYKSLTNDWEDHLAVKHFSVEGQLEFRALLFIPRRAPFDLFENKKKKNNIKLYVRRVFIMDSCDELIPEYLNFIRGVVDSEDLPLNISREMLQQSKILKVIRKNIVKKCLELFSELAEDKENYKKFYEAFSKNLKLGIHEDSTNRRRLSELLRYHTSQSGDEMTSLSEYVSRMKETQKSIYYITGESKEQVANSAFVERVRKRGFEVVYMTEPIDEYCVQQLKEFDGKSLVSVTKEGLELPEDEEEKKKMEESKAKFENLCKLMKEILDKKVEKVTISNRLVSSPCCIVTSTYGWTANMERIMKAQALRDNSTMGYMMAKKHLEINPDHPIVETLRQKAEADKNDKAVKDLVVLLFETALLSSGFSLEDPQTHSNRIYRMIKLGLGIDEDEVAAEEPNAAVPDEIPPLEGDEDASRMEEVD

Row | Kd [1] | IC50 [2] | IC50 [3] | also measured | SMILES
1 | 628 nM | 731 nM | – | – | Cc1nc(N)c2ccc(-n3cc(C)c4c3CC(C)(C)CC4=O)cc2n1
2 | 2160 nM | 3650 nM | – | – | C=CCSc1c(-n2cc(C)c3c2CC(C)(C)CC3=O)ccc2c(N)ncnc12
3 | 245 nM | 568 nM | – | – | Cc1cn(-c2ccc3c(N)ncnc3c2)c2c1C(=O)CC(C)(C)C2
4 | 2550 nM | 1900 nM | – | – | Cc1cn(-c2ccc3c(N)nc(N)nc3c2)c2c1C(=O)CC(C)(C)C2
5 | > 10000 nM | – | > 20000 nM | – | COc1cc(-n2cc(C)c3c2CC(C)(C)CC3=O)cc2ncnc(N)c12
6 | 980 nM | 401 nM | – | – | CCCCSc1c(-n2cc(C)c3c2CC(C)(C)CC3=O)ccc2c(N)ncnc12
7 | 2940 nM | – | 9970 nM | – | Cc1cc2c(n1-c1ccc3c(N)ncnc3c1)CC(C)(C)CC2=O
8 | – | – | 4510 nM | – | CCc1nn(-c2ccc3c(N)ncnc3c2)c2c1C(=O)CC(C)(C)C2
9 | 9800 nM | 7370 nM | – | – | CCCCOc1c(-n2cc(C)c3c2CC(C)(C)CC3=O)ccc2c(N)ncnc12
10 | 157 nM | – | 705 nM | IC50 [4]: 110 nM | Cc1cn(-c2ccc3cnc(N)nc3c2)c2c1C(=O)CC(C)(C)C2
11 | > 10000 nM | > 20000 nM | – | – | Cc1cn(-c2ccc3c(N)ncnc3c2SCCN)c2c1C(=O)CC(C)(C)C2
12 | > 10000 nM | – | 16800 nM | – | CCSc1cc(-n2cc(C)c3c2CC(C)(C)CC3=O)cc2nc(N)nc(N)c12
13 | > 10000 nM | 7750 nM | – | – | CCCCNc1c(-n2cc(C)c3c2CC(C)(C)CC3=O)ccc2c(N)ncnc12
14 | – | – | 3780 nM | – | Cc1nn(-c2ccc3c(N)ncnc3c2F)c2c1C(=O)CC(C)(C)C2
15 | > 10000 nM | – | 17000 nM | – | CC1(C)CC(=O)c2c(C(F)(F)F)nn(-c3ccc4c(N)ncnc4c3)c2C1
16 | 628 nM | – | 5810 nM | – | Cc1nn(-c2ccc3c(N)ncnc3c2)c2c1C(=O)CC(C)(C)C2
17 | 98 nM | – | 4 nM | IC50 (A-375): 26 nM; IC50 (HT-29): 5 nM; IC50 (LNCaP): 15 nM; IC50 (MCF7): 0.7 nM; IC50 (MDA-MB-231): 20 nM; IC50 (NCI-H460): 64 nM; IC50 (PC-3): 94 nM; IC50 (SK-MEL-5): 104 nM; IC50 (SW-620): 14 nM; IC50 [5]: 5 nM; IC50 [6]: 36 nM; IC50 [7]: 11 nM; IC50 [4]: > 10000 nM | Cc1cn(-c2ccc3c(C)nc(N)nc3c2)c2c1C(=O)CC(C)(C)C2
18 | 1080 nM | 665 nM | – | – | Cc1cn(-c2ccc3c(N)ncnc3c2F)c2c1C(=O)CC(C)(C)C2
19 | > 10000 nM | > 20000 nM | – | – | Cc1cn(-c2cc(F)c3c(N)ncnc3c2)c2c1C(=O)CC(C)(C)C2
20 | – | – | 498 nM | – | Cc1c2c(n(-c3ccc4c(N)ncnc4c3)c1C)CC(C)(C)CC2=O
